Experimental data reported in ChEMBL document CHEMBL3102806, “1,2,4-Triazole/oxime hybrids as new strategy for nitric oxide donors: Synthesis, anti-inflammatory, ulceroginicity and antiproliferative activities” (Eur J Med Chem, 2014).

Assays:
Type in all cases: functional
K562 = assay: Growth inhibition of human K562 cells after 48 hrs by sulforhodamine B assay; conditions: K562, 48 h
In short: (§1)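 NCI full ~60 cell line panel. Five 10-fold concentrations from 10^-4 to 10^-8 M, 48 h continuous exposure, SRB protein read-out. Time-zero, control and treated absorbances give percentage growth. GI50 is the concentration where [(Ti−Tz)/(C−Tz)]×100 = 50; TGI is where Ti = Tz; LC50 is where [(Ti−Tz)/Tz]×100 = −50.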

CCRF-CEM = assay: Growth inhibition of human CCRF-CEM cells after 48 hrs by sulforhodamine B assay; in short: as §1
T47D = assay: Growth inhibition of human T47D cells after 48 hrs by sulforhodamine B assay
In short: (§2)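 NCI 60-cell-line panel, five-dose run at 10-fold dilutions from 10^-4 to 10^-8 M, 48 h continuous exposure. Viability by SRB protein stain. Percent growth is taken from time-zero, untreated-control and treated absorbances. GI50 is the concentration giving a 50% lower net protein increase than in control cells. TGI is taken at Ti = Tz, LC50 at a 50% loss of initial protein.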

MDA-MB-231 = assay: Growth inhibition of human MDA-MB-231 cells after 48 hrs by sulforhodamine B assay; conditions: MDA-MB-231, 48 h
In short: (§3)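 NCI 60-cell-line panel (nine tumour subpanels), five-dose format: 10-fold dilutions from 10^-4 to 10^-8 M, 48 h continuous exposure, SRB protein stain. Percent growth at each level is derived from time-zero, untreated control and treated absorbances. GI50 is the concentration where [(Ti−Tz)/(C−Tz)]×100 = 50. Values outside the tested range are reported as above or below the limit.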

[1] = Growth inhibition of human Hs 578T cells after 48 hrs by sulforhodamine B assay; in short: as §1
DU-145 = assay: Growth inhibition of human DU145 cells after 48 hrs by sulforhodamine B assay; conditions: DU-145, 48 h; in short: as §1
TK-10 = assay: Growth inhibition of human TK10 cells after 48 hrs by sulforhodamine B assay; conditions: TK-10, 48 h; in short: as §2
CAKI-1 = assay: Growth inhibition of human CAKI-1 cells after 48 hrs by sulforhodamine B assay; conditions: CAKI-1, 48 h; in short: as §1
786-0 = assay: Growth inhibition of human 786-0 cells after 48 hrs by sulforhodamine B assay; conditions: 786-0, 48 h; in short: as §1
OVCAR-8 = assay: Growth inhibition of human OVCAR8 cells after 48 hrs by sulforhodamine B assay; conditions: OVCAR-8, 48 h; in short: as §3
[2] = Growth inhibition of human OVCAR5 cells after 48 hrs by sulforhodamine B assay; conditions: OVCAR-5, 48 h; in short: as §3
[3] = Growth inhibition of human OVCAR4 cells after 48 hrs by sulforhodamine B assay; conditions: OVCAR-4, 48 h; in short: as §3
UACC-62 = assay: Growth inhibition of human UACC62 cells after 48 hrs by sulforhodamine B assay; conditions: UACC-62, 48 h; in short: as §2
[4] = Growth inhibition of human UACC257 cells after 48 hrs by sulforhodamine B assay; conditions: UACC-257, 48 h; in short: as §2
SK-MEL-5 = assay: Growth inhibition of human SK-MEL-5 cells after 48 hrs by sulforhodamine B assay; conditions: SK-MEL-5, 48 h; in short: as §2
SK-MEL-28 = assay: Growth inhibition of human SK-MEL-28 cells after 48 hrs by sulforhodamine B assay; conditions: SK-MEL-28, 48 h; in short: as §2
MDA-MB-435 = assay: Growth inhibition of human MDA-MB-435 cells after 48 hrs by sulforhodamine B assay; conditions: MDA-MB-435, 48 h; in short: as §3
M14 = assay: Growth inhibition of human M14 cells after 48 hrs by sulforhodamine B assay; conditions: M14, 48 h; in short: as §3
SNB-19 = assay: Growth inhibition of human SNB19 cells after 48 hrs by sulforhodamine B assay; conditions: SNB-19, 48 h; in short: as §2
[5] = Growth inhibition of human SF539 cells after 48 hrs by sulforhodamine B assay; conditions: SF-539, 48 h; in short: as §3
SW-620 = assay: Growth inhibition of human SW620 cells after 48 hrs by sulforhodamine B assay; conditions: SW-620, 48 h; in short: as §2
HCT-116 = assay: Growth inhibition of human HCT116 cells after 48 hrs by sulforhodamine B assay; conditions: HCT-116, 48 h; in short: as §1
COLO 205 = assay: Growth inhibition of human COLO205 cells after 48 hrs by sulforhodamine B assay; conditions: COLO 205, 48 h; in short: as §1
NCI-H522 = assay: Growth inhibition of human NCI-H522 cells after 48 hrs by sulforhodamine B assay; conditions: NCI-H522, 48 h; in short: as §3
NCI-H460 = assay: Growth inhibition of human NCI-H460 cells after 48 hrs by sulforhodamine B assay; conditions: NCI-H460, 48 h; in short: as §3
NCI-H322M = assay: Growth inhibition of human NCI-H322M cells after 48 hrs by sulforhodamine B assay; in short: as §3
A549 = assay: Growth inhibition of human A549/ATCC cells after 48 hrs by sulforhodamine B assay; conditions: A549, 48 h; in short: as §1
[6] = read-out: LC50 (the source's name)

Compound `COc1ccc(-c2nnc(SCC(=O)Nc3ccc(/C(C)=N/O)cc3)n2-c2ccccc2)cc1OC` has a GI50 (K562) of over 100 µM, a TGI (K562) of over 100 µM and a CC50 (K562; [6]) of over 100 µM. The GI50 (CCRF-CEM) was over 100 µM, the TGI (CCRF-CEM) was over 100 µM and the CC50 (CCRF-CEM; [6]) was over 100 µM. The GI50 (T47D) was 9.45 µM, the TGI (T47D) was over 100 µM and the CC50 (T47D; [6]) was over 100 µM. For the same compound, the GI50 (MDA-MB-231) was 4.26 µM, the TGI (MDA-MB-231) was 23.8 µM and the CC50 (MDA-MB-231; [6]) was over 100 µM. The GI50 [1] was 3.75 µM, the TGI [1] was over 100 µM and the CC50 [1, 6] was over 100 µM. It also gave a GI50 (DU-145) of 24.9 µM, a TGI (DU-145) of over 100 µM and a CC50 (DU-145; [6]) of over 100 µM. The GI50 (TK-10) was 11.3 µM, the TGI (TK-10) was 52.7 µM and the CC50 (TK-10; [6]) was over 100 µM. For the same compound, the GI50 (CAKI-1) was over 100 µM, the TGI (CAKI-1) was over 100 µM and the CC50 (CAKI-1; [6]) was over 100 µM. For the same compound, the GI50 (786-0) was 14.9 µM, the TGI (786-0) was over 100 µM and the CC50 (786-0; [6]) was over 100 µM. The GI50 (OVCAR-8) was 7.36 µM, the TGI (OVCAR-8) was over 100 µM and the CC50 (OVCAR-8; [6]) was over 100 µM. For the same compound, the GI50 [2] was over 100 µM, the TGI [2] was over 100 µM and the CC50 [2, 6] was over 100 µM. It also gave a GI50 [3] of over 100 µM, a TGI [3] of over 100 µM and a CC50 [3, 6] of over 100 µM. For the same compound, the GI50 (UACC-62) was over 100 µM, the TGI (UACC-62) was over 100 µM and the CC50 (UACC-62; [6]) was over 100 µM. The GI50 [4] was over 100 µM, the TGI [4] was over 100 µM and the CC50 [4, 6] was over 100 µM. The GI50 (SK-MEL-5) was over 100 µM, the TGI (SK-MEL-5) was over 100 µM and the CC50 (SK-MEL-5; [6]) was over 100 µM. The GI50 (SK-MEL-28) was over 100 µM, the TGI (SK-MEL-28) was over 100 µM and the CC50 (SK-MEL-28; [6]) was over 100 µM. The GI50 (MDA-MB-435) was over 100 µM, the TGI (MDA-MB-435) was over 100 µM and the CC50 (MDA-MB-435; [6]) was over 100 µM. The GI50 (M14) was 97.4 µM, the TGI (M14) was over 100 µM and the CC50 (M14; [6]) was over 100 µM. It also gave a GI50 (SNB-19) of 6.43 µM, a TGI (SNB-19) of over 100 µM and a CC50 (SNB-19; [6]) of over 100 µM. For the same compound, the GI50 [5] was 4.77 µM, the TGI [5] was 38.8 µM and the CC50 [5, 6] was over 100 µM. For the same compound, the GI50 (SW-620) was over 100 µM, the TGI (SW-620) was over 100 µM and the CC50 (SW-620; [6]) was over 100 µM. The GI50 (HCT-116) was 11.3 µM, the TGI (HCT-116) was over 100 µM and the CC50 (HCT-116; [6]) was over 100 µM. The GI50 (COLO 205) was over 100 µM, the TGI (COLO 205) was over 100 µM and the CC50 (COLO 205; [6]) was over 100 µM. For the same compound, the GI50 (NCI-H522) was 21.4 µM, the TGI (NCI-H522) was over 100 µM and the CC50 (NCI-H522; [6]) was over 100 µM. It also gave a GI50 (NCI-H460) of over 100 µM, a TGI (NCI-H460) of over 100 µM and a CC50 (NCI-H460; [6]) of over 100 µM. For the same compound, the GI50 (NCI-H322M) was 4.41 µM, the TGI (NCI-H322M) was over 100 µM and the CC50 (NCI-H322M; [6]) was over 100 µM. For the same compound, the GI50 (A549) was 9.73 µM, the TGI (A549) was over 100 µM and the CC50 (A549; [6]) was over 100 µM.
